Measured values published in ChEMBL document CHEMBL1124216, “A novel class of potential central nervous system agents. 3-Phenyl-2-(1-piperazinyl)-5H-1-benzazepines” (1988).

Columns and labels:
Assay type in all cases: functional
Mus musculus [1] = experiment: Antitremorine activity(TRM) of mice after peroral administration of 100 mg/kg of compound; No inhibition; conditions: route oral
Mus musculus [2] = experiment: Antimaximal electroshock seizure (MES) activity in mice after peroral administration of 100 mg/kg of compound; 3/5; conditions: route oral
Mus musculus [3] = experiment: Antireserpine activity (RES) of mice after peroral administration of 100 mg/kg of compound; No inhibition; conditions: route oral
Mus musculus [4] = experiment: Antiexploratory activity (EXPL) of mice determined by an antimex activity meter, 100 mg/kg of dose was administered perorally; No inhibition; conditions: route oral
Mus musculus [5] = experiment: Antimaximal electroshock seizure activity was determined in mice when administered perorally; conditions: po
Mus musculus [6] = experiment: Antipentylene tetrazole activity was determined in mice when administered perorally; conditions: po
Procedure, shortened: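 Groups of five male Std-ddY mice received compound orally in 0.5% tragacanth, then pentylenetetrazole 175 mg/kg ip. Blockade of the tonic extensor component scored as anticonvulsant. ED50 was the dose protecting 50% of animals (Litchfield-Wilcoxon).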

Mus musculus [7] = experiment: Antitremorine activity(TRM) of mice after peroral administration of 100 mg/kg of compound; Moderate inhibition (51-71%); conditions: route oral
Mus musculus [8] = experiment: Antimaximal electroshock seizure (MES) activity in mice after peroral administration of 100 mg/kg of compound; 4/5; conditions: route oral
Mus musculus [9] = experiment: Antimaximal electroshock seizure (MES) activity in mice after peroral administration of 10 mg/kg of compound; 0/5; conditions: route oral
Mus musculus [10] = experiment: Antimaximal electroshock seizure (MES) activity in mice after peroral administration of 100 mg/kg of compound; 0/5; conditions: route oral
Mus musculus [11] = experiment: Antireserpine activity (RES) of mice after peroral administration of 100 mg/kg of compound; Slight inhibition (31-50%); conditions: route oral
Mus musculus [12] = experiment: Antiexploratory activity (EXPL) of mice determined by an antimex activity meter, 100 mg/kg of dose was administered perorally; Moderate inhibition (51-71%); conditions: route oral
Mus musculus [13] = experiment: The homovanillic acid (HVA) levels in mouse brain at 10 mg/kg of dose.
Procedure, shortened: (§1)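 Mice dosed orally in 0.5% aqueous tragacanth; brains of five mice per compound pooled. Homovanillic acid measured in brain extracts and reported as brain level.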

Mus musculus [14] = experiment: Exploratory activity of mice determined by an antimex activity meter, 50 mg/kg of dose was administered perorally; conditions: Mus musculus, po
Procedure, shortened: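 Male Std-ddY mice (20-25 g), five per dose; compound in 0.5% aqueous tragacanth given orally. Two hours later each mouse placed in an Animex activity meter cage and locomotor activity counted for 3 min. Mean suppression expressed as percent inhibition of control; ED50 by Litchfield-Wilcoxon.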

Mus musculus [15] = experiment: Antiexploratory activity (EXPL) of mice determined by an antimex activity meter, 50 mg/kg of dose was administered perorally; Moderate inhibition (51-71%); conditions: route oral
Canis familiaris = experiment: Inhibition of apomorphine induced emesis in dogs at 1 mg/kg of dose.; conditions: Canis lupus familiaris
Procedure, shortened: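 Beagle dogs (10-15 kg), groups of three, given compound po in a gelatin capsule; 2 h later apomorphine hydrochloride 0.3 mg/kg sc. Vomiting counted for 1 h; mean inhibition as percent of control. ED50 is the dose giving 50% inhibition of emesis, by Litchfield-Wilcoxon.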

Mus musculus [16] = experiment: 3,4 -Dihydroxy phenylacetic acid (DOPAC) levels in mouse brain at 10 mg/kg dose.
Procedure, shortened: (§2)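 Male Std-ddY mice, 20-25 g, dosed orally with compound in 0.5% aqueous tragacanth. DOPAC was measured fluorometrically after purification by column chromatography on Sephadex G-10 and QAE-Sephadex. Brains from five mice per compound were pooled for each determination.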

Mus musculus [17] = experiment: Exploratory activity of mice determined by an antimex activity meter, 10 mg/kg of dose was administered perorally; conditions: route oral
Mus musculus [18] = experiment: 3,4 -Dihydroxy phenylacetic acid (DOPAC) levels in mouse brain at 50 mg/kg dose.; procedure, shortened: as §2
Mus musculus [19] = experiment: Antiexploratory activity (EXPL) of mice determined by an antimex activity meter, 10 mg/kg of dose was administered perorally; No inhibition; conditions: route oral
Mus musculus [20] = experiment: The homovanillic acid (HVA) levels in mouse brain at 50 mg/kg of dose.; procedure, shortened: as §1
Mus musculus [21] = experiment: Antimaximal electroshock seizure (MES) activity in mice after peroral administration of 100 mg/kg of compound; 5/5; conditions: route oral
Mus musculus [22] = experiment: Antitremorine activity(TRM) of mice after peroral administration of 100 mg/kg of compound; Slight inhibition (31-50%); conditions: route oral
Mus musculus [23] = experiment: Antiexploratory activity (EXPL) of mice determined by an antimex activity meter, 100 mg/kg of dose was administered perorally; Slight inhibition (31-50%); conditions: route oral
Mus musculus [24] = experiment: Antiexploratory activity (EXPL) of mice determined by an antimex activity meter,100 mg/kg of dose was administered perorally; No inhibition
Mus musculus [25] = experiment: Antireserpine activity (RES) of mice after peroral administration of 50 mg/kg of compound; No inhibition; conditions: route oral
Mus musculus [26] = experiment: Antiexploratory activity (EXPL) of mice determined by an antimex activity meter, 50 mg/kg of dose was administered perorally; No inhibition; conditions: route oral
Mus musculus [27] = experiment: Antitremorine activity(TRM) of mice after peroral administration of 100 mg/kg of compound; conditions: route oral

## CCN1CCN(C2=Nc3ccc(Br)cc3CC=C2c2ccccc2)CC1.Cl.Cl
Mus musculus [1]
  inhibition in vivo at 100 mg/kg: < 30%
Mus musculus [2]
  Activity: 3
Mus musculus [3]
  inhibition in vivo at 100 mg/kg: < 30%
Mus musculus [4]
  inhibition in vivo at 100 mg/kg: < 30%
Mus musculus [5]
  ED50: 30.7 mg/kg
Mus musculus [6]
  ED50: 17.2 mg/kg

## Cl.Cl.OCCN1CCN(C2=Nc3ccc(Cl)cc3CC=C2c2ccccc2)CC1
Mus musculus [3]
  inhibition in vivo at 100 mg/kg: < 30%
Mus musculus [7]
  inhibition in vivo at 100 mg/kg: 51%
Mus musculus [4]
  inhibition in vivo at 100 mg/kg: < 30%
Mus musculus [5]
  ED50: 49.5 mg/kg
Mus musculus [8]
  Activity: 4
Mus musculus [6]
  ED50: 26.5 mg/kg
Mus musculus [9]
  Activity: 0

## CN1CCN(C2=Nc3ccccc3CC=C2c2ccccc2)CC1.Cl.Cl
Mus musculus [1]
  inhibition in vivo at 100 mg/kg: < 30%
Mus musculus [10]
  Activity: 0
Mus musculus [5]
  ED50: > 100 mg/kg
Mus musculus [11]
  inhibition in vivo at 100 mg/kg: 31%
Mus musculus [12]
  inhibition in vivo at 100 mg/kg: 51%

## Cl.Cl.OCCN1CCN(C2=Nc3ccccc3CC=C2c2ccc(F)cc2)CC1
Mus musculus [13]
  Control: 243%
Mus musculus [14]
  inhibition in vivo at 50 mg/kg: 68.4%
Mus musculus [15]
  inhibition in vivo at 50 mg/kg: 51%
Canis familiaris
  inhibition in vivo at 1 mg/kg: 100%
Mus musculus [16]
  Control: 262%
Mus musculus [17]
  inhibition in vivo at 10 mg/kg: 19.6%
Mus musculus [18]
  Control: 369%
Mus musculus [19]
  inhibition in vivo at 10 mg/kg: < 30%
Mus musculus [20]
  Control: 349%

## CCc1ccc2c(c1)CC=C(c1ccccc1)C(N1CCN(C)CC1)=N2.Cl.Cl
Mus musculus [3]
  inhibition in vivo at 100 mg/kg: < 30%
Mus musculus [7]
  inhibition in vivo at 100 mg/kg: 51%
Mus musculus [21]
  Activity: 5
Mus musculus [9]
  Activity: 0

## CN1CCN(C2=Nc3ccccc3CC=C2c2ccc(Cl)cc2)CC1.Cl.Cl
Mus musculus [10]
  Activity: 0
Mus musculus [3]
  inhibition in vivo at 100 mg/kg: < 30%
Mus musculus [22]
  inhibition in vivo at 100 mg/kg: 31%
Mus musculus [23]
  inhibition in vivo at 100 mg/kg: 31%

## CCN1CCN(C2=Nc3ccccc3CC=C2c2ccc(Cl)cc2)CC1.Cl.Cl
Mus musculus [1]
  inhibition in vivo at 100 mg/kg: < 30%
Mus musculus [10]
  Activity: 0
Mus musculus [3]
  inhibition in vivo at 100 mg/kg: < 30%
Mus musculus [12]
  inhibition in vivo at 100 mg/kg: 51%

## Cc1ccc2c(c1)CC=C(c1ccccc1)C(N1CCN(C)CC1)=N2.Cl.Cl
Mus musculus [1]
  inhibition in vivo at 100 mg/kg: < 30%
Mus musculus [2]
  Activity: 3
Mus musculus [3]
  inhibition in vivo at 100 mg/kg: < 30%
Mus musculus [4]
  inhibition in vivo at 100 mg/kg: < 30%
Mus musculus [5]
  ED50: 86.1 mg/kg
Mus musculus [6]
  ED50: 50.9 mg/kg

## CN1CCN(C2=Nc3cc(Cl)ccc3CC=C2c2ccc(Cl)cc2)CC1.Cl.Cl
Mus musculus [1]
  inhibition in vivo at 100 mg/kg: < 30%
Mus musculus [10]
  Activity: 0
Mus musculus [3]
  inhibition in vivo at 100 mg/kg: < 30%
Mus musculus [12]
  inhibition in vivo at 100 mg/kg: 51%

## Cl.OC1(c2ccc(Cl)cc2)CCN(C2=Nc3ccc(Br)cc3CC=C2c2ccccc2)CC1
Mus musculus [1]
  inhibition in vivo at 100 mg/kg: < 30%
Mus musculus [10]
  Activity: 0
Mus musculus [3]
  inhibition in vivo at 100 mg/kg: < 30%
Mus musculus [24]
  Inhibition: <30%

## CCc1ccc2c(c1)CC=C(c1ccccc1)C(N1CCN(CC)CC1)=N2.Cl.Cl
Mus musculus [3]
  inhibition in vivo at 100 mg/kg: < 30%
Mus musculus [7]
  inhibition in vivo at 100 mg/kg: 51%
Mus musculus [21]
  Activity: 5
Mus musculus [9]
  Activity: 0
Mus musculus [23]
  inhibition in vivo at 100 mg/kg: 31%

## OCCN1CCN(C2=Nc3ccccc3CC=C2c2ccc(C(F)(F)F)cc2)CC1
Mus musculus [25]
  inhibition in vivo at 50 mg/kg: < 30%
Mus musculus [26]
  inhibition in vivo at 50 mg/kg: < 30%

## Cl.Cl.OCCN1CCN(C2=Nc3ccccc3CC=C2c2ccccc2Cl)CC1
Mus musculus [10]
  Activity: 0
Mus musculus [3]
  inhibition in vivo at 100 mg/kg: < 30%
Mus musculus [22]
  inhibition in vivo at 100 mg/kg: 31%
Mus musculus [12]
  inhibition in vivo at 100 mg/kg: 51%

## C1=C(c2ccccc2)C(N2CCCCC2)=Nc2ccccc2C1.Cl.Cl
Mus musculus [1]
  inhibition in vivo at 100 mg/kg: < 30%
Mus musculus [10]
  Activity: 0
Mus musculus [3]
  inhibition in vivo at 100 mg/kg: < 30%
Mus musculus [23]
  inhibition in vivo at 100 mg/kg: 31%

## CN1CCN(C2=Nc3ccc(Br)cc3CC=C2c2ccccc2)CC1.Cl.Cl
Mus musculus [3]
  inhibition in vivo at 100 mg/kg: < 30%
Mus musculus [4]
  inhibition in vivo at 100 mg/kg: < 30%
Mus musculus [5]
  ED50: 31.2 mg/kg
Mus musculus [21]
  Activity: 5
Mus musculus [6]
  ED50: 8.3 mg/kg
Mus musculus [27]
  inhibition in vivo at 100 mg/kg: > 71%

## CCN1CCN(C2=Nc3ccc(F)cc3CC=C2c2ccccc2)CC1.Cl.Cl
Mus musculus [1]
  inhibition in vivo at 100 mg/kg: < 30%
Mus musculus [10]
  Activity: 0
Mus musculus [3]
  inhibition in vivo at 100 mg/kg: < 30%
Mus musculus [5]
  ED50: > 500 mg/kg
Mus musculus [6]
  ED50: > 100 mg/kg
Mus musculus [12]
  inhibition in vivo at 100 mg/kg: 51%

## CCN1CCN(C2=Nc3ccccc3CC=C2c2ccc(C(F)(F)F)cc2)CC1
Mus musculus [25]
  inhibition in vivo at 50 mg/kg: < 30%
Mus musculus [26]
  inhibition in vivo at 50 mg/kg: < 30%
